In article PMC10586084 (Journal of Enzyme Inhibition and Medicinal Chemistry, 2023):
pKi: −log10 of the molar value.

Assays:
hCA I = hCA I (Homo sapiens, UniProt P00915); assay: stopped-flow CO2 hydrase assay, hCA I; format: biochemical; settings: stopped flow technique, mean from three assays
hCA II = hCA II (Homo sapiens, UniProt P00918); assay: stopped-flow CO2 hydrase assay, hCA II; format: biochemical; settings: stopped flow technique, mean from three assays
hCA IV = hCA IV (Homo sapiens, UniProt P22748); assay: stopped-flow CO2 hydrase assay, hCA IV; format: biochemical; settings: stopped flow technique, mean from three assays
hCA IX = hCA IX (Homo sapiens, UniProt Q16790); assay: biochemical; format: biochemical
hCA XII = hCA XII (Homo sapiens, UniProt O43570); assay: stopped-flow CO2 hydrase assay, hCA XII; format: biochemical
[1] = cytotoxicity in resting peripheral blood lymphocytes; format: cell-based; settings: human
[2] = system: HD-MB03 and DAOY medulloblastoma cell lines; assay: cell proliferation analysis; format: cell-based, human; settings: compound 10 µM + cis-Pt 1.8 µM, 72 h, both MB cell lines
[3] = system: HuTuP192 primary glioblastoma cells; assay: cell proliferation analysis; format: cell-based, human; settings: compound 10 µM + TMZ 500 µM, 72 h, HuTuP192
[4] = system: HuTuP108 primary glioblastoma cells; assay: cell proliferation analysis; format: cell-based, human; settings: compound 10 µM + TMZ 500 µM, 72 h
HD-MB03 cells = assay: apoptosis assay; format: cell-based, human; settings: 72 h; for apoptotic cells in combination with cis-Pt: 10 µM + cis-Pt 1.8 µM, HD-MB03, vs single treatments; for induction of apoptosis (apoptotic cells): 10 µM alone, HD-MB03
How it was run: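 HD-MB03 medulloblastoma cells grown in RPMI 1640 with 10% FBS, 1% glutamine and 1% penicillin–streptomycin, kept at 2% O2/5% CO2. Seeded at 10 000 cells/well, treated after 24 h, exposed 72 h. Stained 15 min in the dark at room temperature with Annexin V–FITC (FL1, 525 nm/40) and PI (FL3, 620 nm/20). Whole population analysed by flow cytometry. Mean ± SE, three independent experiments.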

[5] = system: HuTuP108 GBM primary cells; assay: apoptosis assay; format: cell-based, human; settings: 72 h; for apoptotic cells in combination with TMZ: 10 µM + TMZ 500 µM, HuTuP108, vs single treatments; for induction of apoptosis: 10 µM alone, HuTuP108
How it was run: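 Patient-derived primary glioblastoma cells on fibronectin-coated plates in DMEM/F12 with 10% BIT9500, 20 ng/mL bFGF and 20 ng/mL EGF, held at 2% O2/5% CO2. Seeded at 10 000 cells/well, dosed 24 h later for 72 h. Annexin V–FITC/PI staining for 15 min in the dark at room temperature, then flow cytometry (FL1 525 nm/40, FL3 620 nm/20) on the whole population. Mean ± SE of three independent experiments.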

Sequence of hCA XII (O43570 25-354): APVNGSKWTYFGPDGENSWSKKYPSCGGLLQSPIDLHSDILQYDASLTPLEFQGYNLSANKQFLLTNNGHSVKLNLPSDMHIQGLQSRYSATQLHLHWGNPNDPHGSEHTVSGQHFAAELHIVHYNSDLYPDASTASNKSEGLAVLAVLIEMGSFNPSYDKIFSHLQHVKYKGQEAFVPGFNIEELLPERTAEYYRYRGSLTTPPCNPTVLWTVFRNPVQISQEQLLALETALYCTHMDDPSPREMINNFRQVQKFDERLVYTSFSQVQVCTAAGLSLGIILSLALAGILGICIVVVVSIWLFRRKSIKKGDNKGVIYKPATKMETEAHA
Sequence of hCA I (P00915 whole entry): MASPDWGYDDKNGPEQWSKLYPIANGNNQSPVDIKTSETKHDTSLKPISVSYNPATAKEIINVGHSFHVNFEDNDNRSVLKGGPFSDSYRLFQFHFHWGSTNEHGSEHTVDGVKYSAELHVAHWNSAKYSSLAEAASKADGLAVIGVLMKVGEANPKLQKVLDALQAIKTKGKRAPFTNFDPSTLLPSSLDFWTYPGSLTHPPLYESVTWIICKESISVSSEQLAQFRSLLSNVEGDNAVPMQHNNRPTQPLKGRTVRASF
Sequence of hCA IV (P22748 19-284 limits assumed): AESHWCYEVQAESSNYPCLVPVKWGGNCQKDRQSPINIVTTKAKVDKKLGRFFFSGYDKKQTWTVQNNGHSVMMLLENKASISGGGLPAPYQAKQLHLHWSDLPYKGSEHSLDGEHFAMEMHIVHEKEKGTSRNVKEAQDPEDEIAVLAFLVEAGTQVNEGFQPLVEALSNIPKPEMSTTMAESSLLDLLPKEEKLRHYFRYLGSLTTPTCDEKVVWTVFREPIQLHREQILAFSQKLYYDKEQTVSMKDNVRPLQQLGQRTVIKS

Row | pKi (hCA I) | pKi (hCA II) | pKi (hCA IV) | pKi (hCA IX; KI hCA IX, stopped flow technique, mean from three assays) | Selectivity index I/IX (hCA IX; ratio KI hCA I / KI hCA IX) | Selectivity index II/IX (hCA IX; ratio KI hCA II / KI hCA IX) | Selectivity index IV/IX (hCA IX; ratio KI hCA IV / KI hCA IX) | pKi (hCA XII; KI hCA XII, stopped flow technique, mean from three assays) | Selectivity index I/XII (hCA XII; ratio KI hCA I / KI hCA XII) | Selectivity index II/XII (hCA XII; ratio KI hCA II / KI hCA XII) | Selectivity index IV/XII (hCA XII; ratio KI hCA IV / KI hCA XII) | SMILES | GI50 at 72 h [1] [µM] | effect of combination on efficacy of CDDP in reducing cell viability [2] | effect of combination on the effect of TMZ [3] | effect of combination on the effect of TMZ [4] | apoptotic cells in combination with cis-Pt (HD-MB03 cells) | induction of apoptosis (apoptotic cells) (HD-MB03 cells) | apoptotic cells in combination with TMZ [5] | induction of apoptosis [5]
1 | 6.30 | 7.86 | 6.18 | 8.07 | 57.7 | 1.6 | 77.0 | 8.27 | 91.9 | 2.6 | 123 | NS(=O)(=O)c1ccc(Nc2nc3nccc(-c4c(F)ccc(F)c4F)n3n2)cc1 [Compound 1j, 4-((7-(2,3,6-Trifluorophenyl)-[1,2,4]triazolo[1,5-a]pyrimidin-2-yl)amino)benzenesulfonamide] | > 10 | significantly improved the efficacy of CDDP | did not significantly improve the effect of TMZ | did not significantly improve the effect of TMZ | significant increase in the percentage of apoptotic cells | about 25% | significant increase in the percentage of apoptotic cells | ineffective
2 |  |  |  |  |  |  |  |  |  |  |  | NS(=O)(=O)c1ccc(NC(=O)Nc2ccc(F)cc2)cc1 [SLC-0111, reference compound] | > 10 |  |  |  | did not cause any increase in cytotoxicity | did not significantly induce apoptosis | did not cause any increase in cytotoxicity | did not significantly induce apoptosis
